Test results reported in ChEMBL document CHEMBL1158326, “Isolation, synthesis, and antiplatelet aggregation activity of resveratrol 3-O-beta-D-glucopyranoside and related compounds” (J Nat Prod, 1997).
Converted amounts (≈) assume the structure as drawn.

What follows are compounds tested on Platelet (assay: Inhibition of adenosine diphosphate-induced platelet aggregation in human platelet-rich plasma).
Format: functional, cell-free
How it was run: (§1)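 Citrated human PRP from forearm-vein blood (3.8% citrate 1:9, spun 1250 rpm for 18 min at room temperature), adjusted to […] with PPP. Platelets stirred at 1000 rpm and preincubated 3 min at 37 °C with compound or 0.25% DMSO. Inducers were ADP 6 µM, adrenalin 2 µM, arachidonic acid 100 µM, or collagen. Turbidimetric aggregometry read-out; IC50 given as mean ± SE.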

Row | IC50 [µg/mL] | SMILES
1 | 300 (≈ 627 µM) | COc1ccc(/C=C/c2cc(OC)c(OC)c(OC)c2)c(O[C@@H]2O[C@H](CO)[C@@H](O)[C@H](O)[C@H]2O)c1
2 | 120 (≈ 308 µM) | OC[C@H]1O[C@@H](Oc2cc(O)cc(/C=C\c3ccc(O)cc3)c2)[C@H](O)[C@@H](O)[C@@H]1O [Z-PICEID]
3 | 300 (≈ 530 µM) | COc1ccc(/C=C/c2cc(O[C@@H]3O[C@H](CO)[C@@H](O)[C@H](O)[C@H]3O)cc(O[C@@H]3O[C@H](CO)[C@@H](O)[C@H](O)[C@H]3O)c2)cc1
4 | 300 (≈ 742 µM) | COc1ccc(/C=C/c2cc(O)cc(O[C@@H]3O[C@H](CO)[C@@H](O)[C@H](O)[C@H]3O)c2)cc1
5 | 84.9 (≈ 217 µM) | OC[C@H]1O[C@@H](Oc2cc(O)cc(/C=C/c3ccc(O)cc3)c2)[C@H](O)[C@@H](O)[C@@H]1O [PICEID]
6 | 60.6 (≈ 182 µM) | COc1ccc(/C=C\c2cc(OC)c(OC)c(OC)c2)c(O)c1O [COMBRETASTATIN A-1]
7 | 300 (≈ 530 µM) | COc1ccc(/C=C\c2cc(O[C@@H]3O[C@H](CO)[C@@H](O)[C@H](O)[C@H]3O)cc(O[C@@H]3O[C@H](CO)[C@@H](O)[C@H](O)[C@H]3O)c2)cc1
8 | 198 (≈ 490 µM) | COc1ccc(/C=C\c2cc(O)cc(O[C@@H]3O[C@H](CO)[C@@H](O)[C@H](O)[C@H]3O)c2)cc1

Row | SMILES | IC50 [µg/mL]
9 | COc1ccc(/C=C/c2cc(O)cc(O)c2)cc1 [RESVERATROL 4'-METHYL ETHER] | 119 (≈ 492 µM)
10 | COc1ccc(/C=C/c2cc(OC)c(OC)c(OC)c2)c(O)c1 | 300 (≈ 948 µM)
11 | COc1ccc(/C=C\c2cc(OC)c(OC)c(OC)c2)cc1O [COMBRETASTATIN A4] | 75.2 (≈ 238 µM)
12 | COc1ccc(/C=C\c2cc(O)cc(O)c2)cc1 | 101 (≈ 415 µM)

The compounds below were run on Platelet (assay: Inhibition of arachidonic acid-induced platelet aggregation in human platelet-rich plasma).
Format: functional, cell-free
How it was run: as §1

Row | IC50 [µg/mL] | SMILES
13 | 57.2 (≈ 147 µM) | OC[C@H]1O[C@@H](Oc2cc(O)cc(/C=C/c3ccc(O)cc3)c2)[C@H](O)[C@@H](O)[C@@H]1O [PICEID]

The compounds below were run on Platelet (assay: Inhibition of collagen-induced platelet aggregation in human platelet-rich plasma).
Format: functional, cell-free
How it was run: as §1

Row | SMILES | IC50 [µg]
14 | COc1ccc(/C=C\c2cc(O)cc(O)c2)cc1 | 33.9
